Laboratory results published in ChEMBL document CHEMBL4706728, “Discovery of a Highly Selective and Potent TRPC3 Inhibitor with High Metabolic Stability and Low Toxicity” (ACS Med Chem Lett, 2021).
Active and inactive are the calls of the source. The calls are words filed in the database; no cut-off is given here.

How the values were obtained:
[1] = molecular target: T1, Short transient receptor potential channel 6 (Mus musculus) (UniProt Q61143); assay: Inhibition of mouse TRPC6 expressed in HEK293 cells assessed as inhibition of GSK170-induced current at 10 uM by whole cell patch-clamp method; assay type: cell-based
T1 sequence (whole entry): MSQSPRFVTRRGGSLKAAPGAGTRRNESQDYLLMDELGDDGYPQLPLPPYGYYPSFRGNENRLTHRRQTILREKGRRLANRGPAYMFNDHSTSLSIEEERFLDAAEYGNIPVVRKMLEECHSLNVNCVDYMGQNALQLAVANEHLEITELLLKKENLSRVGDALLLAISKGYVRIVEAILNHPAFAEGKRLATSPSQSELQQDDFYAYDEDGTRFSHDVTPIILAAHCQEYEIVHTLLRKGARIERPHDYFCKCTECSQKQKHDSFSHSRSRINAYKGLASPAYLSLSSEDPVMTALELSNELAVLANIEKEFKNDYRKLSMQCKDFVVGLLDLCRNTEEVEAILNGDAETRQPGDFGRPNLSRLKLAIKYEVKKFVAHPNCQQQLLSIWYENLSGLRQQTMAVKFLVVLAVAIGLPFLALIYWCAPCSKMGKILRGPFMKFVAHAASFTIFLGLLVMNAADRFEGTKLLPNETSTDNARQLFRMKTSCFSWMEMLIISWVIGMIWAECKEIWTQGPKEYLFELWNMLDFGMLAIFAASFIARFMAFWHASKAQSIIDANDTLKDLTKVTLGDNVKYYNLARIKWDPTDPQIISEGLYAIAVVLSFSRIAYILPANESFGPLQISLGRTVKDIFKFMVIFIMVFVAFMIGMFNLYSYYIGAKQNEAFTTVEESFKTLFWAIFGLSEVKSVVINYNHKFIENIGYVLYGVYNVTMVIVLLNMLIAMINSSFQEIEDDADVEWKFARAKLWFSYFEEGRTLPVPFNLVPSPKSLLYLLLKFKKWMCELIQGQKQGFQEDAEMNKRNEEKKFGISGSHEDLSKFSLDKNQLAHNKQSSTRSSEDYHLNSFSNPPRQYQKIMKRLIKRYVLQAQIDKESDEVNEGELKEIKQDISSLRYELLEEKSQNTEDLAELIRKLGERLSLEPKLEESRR
How it was run: (§1)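 TRP channels overexpressed in HEK293 cells (hTRPA1, rTRPV1, rTRPV4, mouse TRPC6, hTRPC7, hTRPM8). Whole-cell patch clamp with Ca2+-free solutions to avoid desensitization. Channels fully activated with high concentrations of their agonists (AITC for TRPA1, capsaicin for TRPV1, GSK1016790A for TRPV4), then 10 μM test compound perfused with agonist. Result expressed as percentage of peak current blocked; mean ± SD.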

[2] = molecular target: Transient receptor potential cation channel subfamily V member 1 (Rattus norvegicus) (UniProt O35433); assay: Inhibition of rat TRPV1 expressed in HEK293 cells assessed as inhibition of capsaicin-induced current at 10 uM by whole cell patch-clamp method; assay type: cell-based; how it was run: as §1
Sequence of Transient receptor potential cation channel subfamily V member 1 (Rattus norvegicus) (O35433 whole entry): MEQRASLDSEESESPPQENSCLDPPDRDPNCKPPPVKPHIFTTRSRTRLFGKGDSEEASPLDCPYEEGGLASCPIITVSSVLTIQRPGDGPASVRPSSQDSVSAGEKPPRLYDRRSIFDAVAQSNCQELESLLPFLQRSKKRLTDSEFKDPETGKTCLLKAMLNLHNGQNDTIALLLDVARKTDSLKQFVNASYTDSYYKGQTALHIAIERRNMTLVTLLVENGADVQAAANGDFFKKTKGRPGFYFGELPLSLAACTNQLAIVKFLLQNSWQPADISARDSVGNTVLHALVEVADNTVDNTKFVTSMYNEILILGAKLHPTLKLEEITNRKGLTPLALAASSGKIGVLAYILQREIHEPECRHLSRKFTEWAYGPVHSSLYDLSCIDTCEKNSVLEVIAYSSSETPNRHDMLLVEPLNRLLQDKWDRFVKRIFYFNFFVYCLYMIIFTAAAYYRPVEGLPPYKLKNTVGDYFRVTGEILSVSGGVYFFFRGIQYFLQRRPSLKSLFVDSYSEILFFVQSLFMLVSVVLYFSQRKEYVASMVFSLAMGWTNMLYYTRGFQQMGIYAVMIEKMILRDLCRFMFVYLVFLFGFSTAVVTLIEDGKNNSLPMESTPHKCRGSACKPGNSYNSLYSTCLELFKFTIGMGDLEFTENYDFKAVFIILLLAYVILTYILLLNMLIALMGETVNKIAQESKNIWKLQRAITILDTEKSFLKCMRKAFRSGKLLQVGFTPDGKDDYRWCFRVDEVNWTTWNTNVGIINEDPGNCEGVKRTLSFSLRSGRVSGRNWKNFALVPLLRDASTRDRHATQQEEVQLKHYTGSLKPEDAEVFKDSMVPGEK

CCNC(=O)c1cnn(-c2ccc(-n3ccc(Cl)c(Cl)c3=O)cc2)c1C(F)(F)F
inhibition [1]: 39% | inhibition [2]: inactive
